# Laboratory results reported in ChEMBL document CHEMBL4265871, “Novel alkylated azoles as potent antifungals” (Eur J Med Chem, 2017).
# System: not listed separately
# Test: Selectivity index, ratio of EC50 for toxicity in human A549 cells to MIC100 for antifungal activity against Candida albicans ATCC 10231
# Type: cell-based
# Settings: read-out: Selectivity Index
# In short: (§1)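 Selectivity index is the EC50 against the mammalian line (A549 or BEAS-2B) divided by the MIC against the given fungal strain.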
row,SMILES,selectivity ratio
1,CCCCCC(O)(Cn1cncn1)c1ccc(Cl)cc1Cl (stereo unspecified),138
2,CCCCCCC(O)(Cn1cncn1)c1ccccc1Cl (stereo unspecified),4
3,CCCCC(O)(Cn1cncn1)c1ccc(F)cc1F (stereo unspecified),16
4,CCCCCCC(O)(Cn1cncn1)c1ccc(F)cc1 (stereo unspecified),2
5,CCCCCCC(O)(Cn1cncn1)c1ccc(Cl)cc1 (stereo unspecified),19
6,CCCCCC(O)(Cn1cncn1)c1ccc(Cl)cc1 (stereo unspecified),16

# System: not listed separately
# Test: Selectivity index, ratio of […] for toxicity in human A549 cells to MIC50 for antifungal activity against Aspergillus flavus ATCC MYA-3631
# Type: cell-based
# Settings: read-out: Selectivity Index
row,SMILES,selectivity ratio
1,CCCCCC(O)(Cn1cncn1)c1ccc(Cl)cc1Cl (stereo unspecified),8
2,CCCCCCC(O)(Cn1cncn1)c1ccccc1Cl (stereo unspecified),8 to 16
3,CCCCC(O)(Cn1cncn1)c1ccc(F)cc1F (stereo unspecified),2
4,CCCCCCC(O)(Cn1cncn1)c1ccc(F)cc1 (stereo unspecified),1
5,CCCCCCC(O)(Cn1cncn1)c1ccc(Cl)cc1 (stereo unspecified),1
6,CCCCCC(O)(Cn1cncn1)c1ccc(Cl)cc1 (stereo unspecified),1

# System: Candida albicans
# Test: Antifungal activity against ITC and FLC-resistant Candida albicans ATCC 1237 incubated for 48 hrs by modified CLSI M27-A3 protocol based method
# Type: functional
# Settings: ATCC 1237, 48 h
# In short: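 Because these Candida strains show trailing growth, MIC-2 was read, meaning 50% growth inhibition. Caspofungin and voriconazole were tested here; other controls came from earlier work.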
row,SMILES,MIC50
1,CCCCCC(O)(Cn1cncn1)c1ccc(Cl)cc1Cl (stereo unspecified),5.9 µM
2,CCCCCCC(O)(Cn1cncn1)c1ccccc1Cl (stereo unspecified),3.2 µM
3,CCCCC(O)(Cn1cncn1)c1ccc(F)cc1F (stereo unspecified),55.5 µM
4,CCCCCCC(O)(Cn1cncn1)c1ccc(F)cc1 (stereo unspecified),107 µM
5,CCCCCCC(O)(Cn1cncn1)c1ccc(Cl)cc1 (stereo unspecified),12.7 µM
6,CCCCCC(O)(Cn1cncn1)c1ccc(Cl)cc1 (stereo unspecified),13.3 µM

# System: Aspergillus terreus
# Test: Antifungal activity against Aspergillus terreus ATCC MYA-3633 incubated for 48 hrs by CLSI M38-A2 protocol based method
# Type: functional
# Settings: ATCC MYA-3633, 48 h, read-out: MIC100
row,SMILES,MIC
1,CCCCCC(O)(Cn1cncn1)c1ccc(Cl)cc1Cl (stereo unspecified),11.9 µM
2,CCCCCCC(O)(Cn1cncn1)c1ccccc1Cl (stereo unspecified),1.6 µM
3,CCCCC(O)(Cn1cncn1)c1ccc(F)cc1F (stereo unspecified),55.5 µM
4,CCCCCCC(O)(Cn1cncn1)c1ccc(F)cc1 (stereo unspecified),53.5 µM
5,CCCCCCC(O)(Cn1cncn1)c1ccc(Cl)cc1 (stereo unspecified),50.7 µM
6,CCCCCC(O)(Cn1cncn1)c1ccc(Cl)cc1 (stereo unspecified),> 106 µM

# System: not listed separately
# Test: Selectivity index, ratio of […] for toxicity in human BEAS2B cells to MIC50 for antifungal activity against Aspergillus nidulans ATCC 38163
# Type: cell-based
# Settings: BEAS-2B cells, read-out: Selectivity Index
row,SMILES,selectivity ratio
1,CCCCCC(O)(Cn1cncn1)c1ccc(Cl)cc1Cl (stereo unspecified),65
2,CCCCCCC(O)(Cn1cncn1)c1ccccc1Cl (stereo unspecified),522
3,CCCCC(O)(Cn1cncn1)c1ccc(F)cc1F (stereo unspecified),19
4,CCCCCCC(O)(Cn1cncn1)c1ccc(F)cc1 (stereo unspecified),16
5,CCCCCCC(O)(Cn1cncn1)c1ccc(Cl)cc1 (stereo unspecified),8
6,CCCCCC(O)(Cn1cncn1)c1ccc(Cl)cc1 (stereo unspecified),4

# System: A549
# Test: Toxicity in human A549 cells assessed as cell viability at 15.6 ug/ml incubated for 24 hrs by resazurin dye based assay
# Settings: a549, 24 h
row,SMILES,viability
1,CCCCCC(O)(Cn1cncn1)c1ccc(Cl)cc1Cl (stereo unspecified),> 85%

# System: not listed separately
# Test: Selectivity index, ratio of EC50 for toxicity in human A549 cells to MIC50 for antifungal activity against Candida glabrata ATCC 2001
# Type: cell-based
# Settings: read-out: Selectivity Index
# In short: as §1
row,SMILES,selectivity ratio
1,CCCCCC(O)(Cn1cncn1)c1ccc(Cl)cc1Cl (stereo unspecified),17
2,CCCCCCC(O)(Cn1cncn1)c1ccccc1Cl (stereo unspecified),32
3,CCCCC(O)(Cn1cncn1)c1ccc(F)cc1F (stereo unspecified),1
4,CCCCCCC(O)(Cn1cncn1)c1ccc(F)cc1 (stereo unspecified),4
5,CCCCCCC(O)(Cn1cncn1)c1ccc(Cl)cc1 (stereo unspecified),1
6,CCCCCC(O)(Cn1cncn1)c1ccc(Cl)cc1 (stereo unspecified),8

# System: BEAS-2B
# Test: Toxicity in human BEAS2B cells assessed as cell viability at 15.6 ug/ml incubated for 24 hrs by resazurin dye based assay
# Settings: not given
row,SMILES,viability
1,CCCCCC(O)(Cn1cncn1)c1ccc(Cl)cc1Cl (stereo unspecified),> 85%

# System: Candida albicans
# Test: Antifungal activity against ITC and FLC-resistant Candida albicans ATCC MYA-90819 incubated for 48 hrs by modified CLSI M27-A3 protocol based method
# Type: functional
# Settings: ATCC MYA-90819, 48 h
row,SMILES,MIC50
1,CCCCCC(O)(Cn1cncn1)c1ccc(Cl)cc1Cl (stereo unspecified),5.9 µM
2,CCCCCCC(O)(Cn1cncn1)c1ccccc1Cl (stereo unspecified),6.3 µM
3,CCCCC(O)(Cn1cncn1)c1ccc(F)cc1F (stereo unspecified),55.5 µM
4,CCCCCCC(O)(Cn1cncn1)c1ccc(F)cc1 (stereo unspecified),3.3 µM
5,CCCCCCC(O)(Cn1cncn1)c1ccc(Cl)cc1 (stereo unspecified),12.7 µM
6,CCCCCC(O)(Cn1cncn1)c1ccc(Cl)cc1 (stereo unspecified),6.6 µM

# System: not listed separately
# Test: Hemolytic activity in mouse erythrocytes assessed as hemolysis level at 125 ug/ml incubated for 1 hr at 37 degC
# Type: ADME, cell-based, Erythrocyte
# Settings: read-out: Activity
# In short: (§2)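 Mouse erythrocytes incubated 1 h at 37 °C with test agents over 1.95 to 125 µg/mL. Percent lysis is read for each concentration.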
row,SMILES,"hemolysis at 1 h, 125 ug/ml"
1,CCCCCC(O)(Cn1cncn1)c1ccc(Cl)cc1Cl (stereo unspecified),100%
2,CCCCCCC(O)(Cn1cncn1)c1ccccc1Cl (stereo unspecified),92%
3,CCCCC(O)(Cn1cncn1)c1ccc(F)cc1F (stereo unspecified),0%
4,CCCCCCC(O)(Cn1cncn1)c1ccc(F)cc1 (stereo unspecified),24.1%
5,CCCCCCC(O)(Cn1cncn1)c1ccc(Cl)cc1 (stereo unspecified),102%

# System: not listed separately
# Test: Selectivity index, ratio of […] for toxicity in human A549 cells to MIC50 for antifungal activity against Aspergillus terreus ATCC MYA-3633
# Type: cell-based
# Settings: read-out: Selectivity Index
row,SMILES,selectivity ratio
1,CCCCCC(O)(Cn1cncn1)c1ccc(Cl)cc1Cl (stereo unspecified),8
2,CCCCCCC(O)(Cn1cncn1)c1ccccc1Cl (stereo unspecified),65
3,CCCCC(O)(Cn1cncn1)c1ccc(F)cc1F (stereo unspecified),2
4,CCCCCCC(O)(Cn1cncn1)c1ccc(F)cc1 (stereo unspecified),2
5,CCCCCCC(O)(Cn1cncn1)c1ccc(Cl)cc1 (stereo unspecified),2
6,CCCCCC(O)(Cn1cncn1)c1ccc(Cl)cc1 (stereo unspecified),1

# System: Candida albicans
# Test: Antifungal activity against Candida albicans ATCC 10231 incubated for 48 hrs by modified CLSI M27-A3 protocol based method
# Type: functional
# Settings: ATCC 10231, 48 h, read-out: MIC100
# In short: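 For C. albicans ATCC 10231, C. krusei ATCC 6258 and C. parapsilosis ATCC 22019, MIC-0 was read, meaning complete growth inhibition. For azole controls, MIC-2 (50% growth inhibition) was reported instead. Caspofungin and voriconazole were tested here; other controls came from earlier work.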
row,SMILES,MIC
1,CCCCCC(O)(Cn1cncn1)c1ccc(Cl)cc1Cl (stereo unspecified),0.73 µM
2,CCCCCCC(O)(Cn1cncn1)c1ccccc1Cl (stereo unspecified),25.3 µM
3,CCCCC(O)(Cn1cncn1)c1ccc(F)cc1F (stereo unspecified),6.9 µM
4,CCCCCCC(O)(Cn1cncn1)c1ccc(F)cc1 (stereo unspecified),53.5 µM
5,CCCCCCC(O)(Cn1cncn1)c1ccc(Cl)cc1 (stereo unspecified),6.3 µM
6,CCCCCC(O)(Cn1cncn1)c1ccc(Cl)cc1 (stereo unspecified),6.6 µM

# System: not listed separately
# Test: Selectivity index, ratio of EC50 for toxicity in human BEAS2B cells to MIC for antifungal activity against Candida parapsilosis ATCC 22019
# Settings: BEAS-2B cells
row,SMILES,selectivity ratio
1,CCCCCC(O)(Cn1cncn1)c1ccc(Cl)cc1Cl (stereo unspecified),1040
2,CCCCCCC(O)(Cn1cncn1)c1ccccc1Cl (stereo unspecified),261
3,CCCCC(O)(Cn1cncn1)c1ccc(F)cc1F (stereo unspecified),1200
4,CCCCCCC(O)(Cn1cncn1)c1ccc(F)cc1 (stereo unspecified),65
5,CCCCCCC(O)(Cn1cncn1)c1ccc(Cl)cc1 (stereo unspecified),1
6,CCCCCC(O)(Cn1cncn1)c1ccc(Cl)cc1 (stereo unspecified),522

# System: Aspergillus flavus
# Test: Antifungal activity against Aspergillus flavus ATCC MYA-3631 incubated for 48 hrs by CLSI M38-A2 protocol based method
# Type: functional
# Settings: ATCC MYA-3631, 48 h, read-out: MIC100
row,SMILES,MIC
1,CCCCCC(O)(Cn1cncn1)c1ccc(Cl)cc1Cl (stereo unspecified),11.9 µM
2,CCCCCCC(O)(Cn1cncn1)c1ccccc1Cl (stereo unspecified),6.3 to 12.7 µM
3,CCCCC(O)(Cn1cncn1)c1ccc(F)cc1F (stereo unspecified),55.5 µM
4,CCCCCCC(O)(Cn1cncn1)c1ccc(F)cc1 (stereo unspecified),> 107 µM
5,CCCCCCC(O)(Cn1cncn1)c1ccc(Cl)cc1 (stereo unspecified),> 102 µM
6,CCCCCC(O)(Cn1cncn1)c1ccc(Cl)cc1 (stereo unspecified),> 106 µM

# System: not listed separately
# Test: Hemolytic activity in mouse erythrocytes assessed as hemolysis level at 15.6 ug/ml incubated for 1 hr at 37 degC
# Type: ADME, cell-based, Erythrocyte
# Settings: read-out: Activity
# In short: as §2
row,SMILES,"hemolysis at 1 h, 15.6 ug/ml"
1,CCCCCC(O)(Cn1cncn1)c1ccc(Cl)cc1Cl (stereo unspecified),0%
2,CCCCCCC(O)(Cn1cncn1)c1ccccc1Cl (stereo unspecified),0%
3,CCCCC(O)(Cn1cncn1)c1ccc(F)cc1F (stereo unspecified),0%
4,CCCCCCC(O)(Cn1cncn1)c1ccc(F)cc1 (stereo unspecified),0%
5,CCCCCCC(O)(Cn1cncn1)c1ccc(Cl)cc1 (stereo unspecified),0%

# System: not listed separately
# Test: Selectivity index, ratio of EC50 for toxicity in human BEAS2B cells to MIC50 for antifungal activity against ITC and FLC-resistant Candida albicans ATCC MYA-90819
# Type: cell-based
# Settings: BEAS-2B cells, read-out: Selectivity Index
# In short: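 Ratio of the compound's EC50 against BEAS-2B cells to its MIC against the named C. albicans strain. […] For C. albicans strains other than ATCC 10231, trailing growth meant MIC-2 was taken, meaning 50% growth inhibition.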
row,SMILES,selectivity ratio
1,CCCCCC(O)(Cn1cncn1)c1ccc(Cl)cc1Cl (stereo unspecified),16
2,CCCCCCC(O)(Cn1cncn1)c1ccccc1Cl (stereo unspecified),16
3,CCCCC(O)(Cn1cncn1)c1ccc(F)cc1F (stereo unspecified),2
4,CCCCCCC(O)(Cn1cncn1)c1ccc(F)cc1 (stereo unspecified),32
5,CCCCCCC(O)(Cn1cncn1)c1ccc(Cl)cc1 (stereo unspecified),8
6,CCCCCC(O)(Cn1cncn1)c1ccc(Cl)cc1 (stereo unspecified),16

# System: not listed separately
# Test: Selectivity index, ratio of EC50 for toxicity in human A549 cells to MIC50 for antifungal activity against ITC and FLC-susceptible Candida albicans ATCC MYA-2310
# Type: cell-based
# Settings: read-out: Selectivity Index
# In short: as §1
row,SMILES,selectivity ratio
1,CCCCCC(O)(Cn1cncn1)c1ccc(Cl)cc1Cl (stereo unspecified),17
2,CCCCCCC(O)(Cn1cncn1)c1ccccc1Cl (stereo unspecified),16
3,CCCCC(O)(Cn1cncn1)c1ccc(F)cc1F (stereo unspecified),1
4,CCCCCCC(O)(Cn1cncn1)c1ccc(F)cc1 (stereo unspecified),4
5,CCCCCCC(O)(Cn1cncn1)c1ccc(Cl)cc1 (stereo unspecified),1
6,CCCCCC(O)(Cn1cncn1)c1ccc(Cl)cc1 (stereo unspecified),2

# System: not listed separately
# Test: Selectivity index, ratio of […] for toxicity in human BEAS2B cells to MIC50 for antifungal activity against Aspergillus terreus ATCC MYA-3633
# Type: cell-based
# Settings: BEAS-2B cells, read-out: Selectivity Index
row,SMILES,selectivity ratio
1,CCCCCC(O)(Cn1cncn1)c1ccc(Cl)cc1Cl (stereo unspecified),8
2,CCCCCCC(O)(Cn1cncn1)c1ccccc1Cl (stereo unspecified),65
3,CCCCC(O)(Cn1cncn1)c1ccc(F)cc1F (stereo unspecified),2
4,CCCCCCC(O)(Cn1cncn1)c1ccc(F)cc1 (stereo unspecified),2
5,CCCCCCC(O)(Cn1cncn1)c1ccc(Cl)cc1 (stereo unspecified),2
6,CCCCCC(O)(Cn1cncn1)c1ccc(Cl)cc1 (stereo unspecified),1
